Experimental data from ChEMBL document CHEMBL2010794, “Discovery of nor-seco himbacine analogs as thrombin receptor antagonists” (Bioorg Med Chem Lett, 2012).
The source made the active and inactive calls. No cut-off for these calls is given here.

Assays:
[1] = target: T1, Proteinase-activated receptor 1 (Homo sapiens, UniProt P25116); assay: Displacement of [3H]haTRAP from human PAR1 after 1 hr by TopCount scintillation counting
T1 sequence (P25116 whole entry): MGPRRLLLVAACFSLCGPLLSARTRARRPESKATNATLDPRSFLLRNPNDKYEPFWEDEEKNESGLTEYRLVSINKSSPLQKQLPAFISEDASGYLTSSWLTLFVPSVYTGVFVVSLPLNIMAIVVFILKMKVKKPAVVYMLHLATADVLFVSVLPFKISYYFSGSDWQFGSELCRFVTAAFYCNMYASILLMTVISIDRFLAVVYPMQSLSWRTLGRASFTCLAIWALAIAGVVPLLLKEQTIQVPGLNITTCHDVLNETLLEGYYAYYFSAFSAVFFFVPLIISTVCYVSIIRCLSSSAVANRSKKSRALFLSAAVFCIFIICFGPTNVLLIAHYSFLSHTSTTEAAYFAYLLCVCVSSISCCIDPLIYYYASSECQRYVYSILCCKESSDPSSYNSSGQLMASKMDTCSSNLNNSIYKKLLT
Procedure, shortened: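 PAR-1 receptors isolated from human platelets; competition binding against [³H]haTRAP radioligand; values expressed as IC₅₀ (nM).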

[2] = tested on: Cynomolgus monkey; assay: Ex-vivo inhibition of PAR1 in cynomolgus monkey assessed as inhibition of haTRAP-induced platelet aggregation at 3 mg/kg, po at 24 hrs by aggregometry; format: functional; settings: Macaca fascicularis
Procedure, shortened: (§1)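 Cynomolgus monkeys dosed orally in 20% PEG-HPBCD (hydrochloride salt for the 7a-hydroxy series); blood sampled at various times up to 24 h; haTRAP added to whole blood at 1 µM to trigger aggregation, measured by aggregometer; result given as % reduction in haTRAP-induced aggregation at the stated dose and time.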

[3] = AUC (0 to 6 hrs) in rat at 10 mg/kg, po; format: ADME, organism-based; set-up: time < 6 hr, dose 10 mg/kg, route oral; settings: plasma
Procedure, shortened: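 Rats given a single 10 mg/kg oral dose in 0.4% methylcellulose; plasma levels followed up to 6 h; AUC from 0 to 6 h reported in ng h/mL.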

[4] = AUC (0 to 24 hrs) in cynomolgus monkey plasma at 3 mg/kg, po; format: ADME, organism-based, Macaca fascicularis; set-up: time < 24 hr, dose 3 mg/kg, route oral
[5] = tested on: Cynomolgus monkey; assay: Ex-vivo inhibition of PAR1 in cynomolgus monkey assessed as inhibition of haTRAP-induced platelet aggregation at 3 mg/kg, po at 6 hrs by aggregometry; format: functional; settings: Macaca fascicularis; procedure, shortened: as §1
[6] = tested on: Cynomolgus monkey; assay: Ex-vivo inhibition of PAR1 in cynomolgus monkey assessed as inhibition of haTRAP-induced platelet aggregation at 0.3 mg/kg, po by aggregometry; format: functional, organism-based; set-up: dose 0.3 mg/kg; settings: Macaca fascicularis; procedure, shortened: as §1
[7] = AUC (0 to 24 hrs) in cynomolgus monkey at 1 mg/kg, po; format: ADME, organism-based, Macaca fascicularis; set-up: time < 24 hr, dose 1 mg/kg, route oral; settings: plasma
[8] = tested on: Cynomolgus monkey; assay: Ex-vivo inhibition of PAR1 in cynomolgus monkey assessed as inhibition of haTRAP-induced platelet aggregation at 1 mg/kg, po up to 6 hrs by aggregometry; format: functional, organism-based; set-up: dose 1 mg/kg; settings: Macaca fascicularis; procedure, shortened: as §1
[9] = tested on: Cynomolgus monkey; assay: Ex-vivo inhibition of PAR1 in cynomolgus monkey assessed as inhibition of haTRAP-induced platelet aggregation at 1 mg/kg, po by aggregometry; format: functional, organism-based; set-up: dose 1 mg/kg; settings: Macaca fascicularis; procedure, shortened: as §1
[10] = tested on: Cynomolgus monkey; assay: Ex-vivo inhibition of PAR1 in cynomolgus monkey assessed as inhibition of haTRAP-induced platelet aggregation at 1 mg/kg, po at 24 hrs by aggregometry; format: functional; settings: Macaca fascicularis; procedure, shortened: as §1
[11] = AUC (0 to 24 hrs) in cynomolgus monkey plasma at 1 mg/kg, po; format: ADME, organism-based, Macaca fascicularis; set-up: time < 24 hr, dose 1 mg/kg, route oral
[12] = Cmax in cynomolgus monkey plasma at 3 mg/kg, po; format: ADME, organism-based, Macaca fascicularis; set-up: dose 3 mg/kg, route oral
[13] = tested on: Cynomolgus monkey; assay: AUC (0 to 24 hrs) in cynomolgus monkey plasma assessed as M+16 hydroxy metabolite at 3 mg/kg, po; format: ADME, organism-based, Macaca fascicularis; set-up: time < 24 hr, dose 3 mg/kg, route oral; settings: in vivo
[14] = tested on: Liver microsomes; assay: Prodrug activation in rat liver microsomes assessed as (3R,3aR,4S,5R,6S,7aS)-5-ethyl-4-((E)-2-(5-(3-fluorophenyl)pyridin-2-yl)vinyl)-7a-hydroxy-3,6-dimethylhexahydroisobenzofuran-1(3H)-one formation; set-up: species or system Microsome
[15] = tested on: Cynomolgus monkey; assay: Cmax in cynomolgus monkey plasma assessed as M+16 hydroxy metabolite at 3 mg/kg, po; format: ADME, organism-based, Macaca fascicularis; set-up: dose 3 mg/kg, route oral; settings: in vivo

Compound | IC50 ([1]; read-out: IC50) [µM] | AUC(0-t) at 6 h [3] [µg·h/mL] | other results
CC[C@H]1[C@H](/C=C/c2ccc(-c3ccccc3F)cn2)[C@@H]2[C@@H](C)OC(=O)[C@@H]2C[C@@H]1C | 0.022 | 0.852 | inhibition in vivo at 3 mg/kg [2]: 45%
CC[C@H]1[C@H](/C=C/c2ccc(-c3cccc(C)c3)cn2)[C@@H]2[C@@H](C)OC(=O)[C@]2(O)C[C@@H]1C.Cl |  |  | AUC(0-t) at 24 h [4]: 2.77 µg·h/mL; inhibition in vivo at 3 mg/kg [5]: 100%
CC[C@H]1[C@H](/C=C/c2ccc(-c3ccc(OC)cc3)cn2)[C@@H]2[C@@H](C)OC(=O)[C@]2(O)C[C@@H]1C | 0.451 |  | 
CC[C@H]1[C@H](/C=C/c2ccc(-c3ccoc3)cn2)[C@@H]2[C@@H](C)OC(=O)[C@]2(O)C[C@@H]1C | 0.0086 | 0.148 | 
CC[C@H]1[C@H](/C=C/c2ccc(-c3ccccc3Cl)cn2)[C@@H]2[C@@H](C)OC(=O)[C@@H]2C[C@@H]1C | 0.025 |  | 
CC[C@H]1[C@H](/C=C/c2ccc(-c3ccccc3)cn2)[C@@H]2[C@@H](C)OC(=O)[C@]2(O)C[C@@H]1C [listing 1 of 2 here] |  |  | inhibition [2]: Active; inhibition [6]: Active
CC[C@H]1[C@H](/C=C/c2ccc(-c3cccc(OC)c3)cn2)[C@@H]2[C@@H](C)OC(=O)[C@]2(O)C[C@@H]1C [listing 1 of 2 here] | 0.018 | 2.44 | 
CC[C@H]1[C@H](/C=C/c2ccc(-c3ccccc3OC)cn2)[C@@H]2[C@@H](C)OC(=O)[C@]2(O)C[C@@H]1C | 0.0081 | 0.168 | 
CC[C@H]1[C@H](/C=C/c2ccc(-c3cccc(C)c3)cn2)[C@@H]2[C@@H](C)OC(=O)[C@@H]2C[C@@H]1C | 0.045 |  | 
CC[C@H]1[C@H](/C=C/c2ccc(-c3cccc(F)c3)cn2)[C@@H]2[C@@H](C)OC(=O)[C@]2(O)C[C@@H]1C | 0.027 | 1.14 | AUC(0-t) at 24 h [7]: 4.28 µg·h/mL; inhibition [8]: Active; inhibition in vivo at 3 mg/kg [2]: 100%
CC[C@H]1[C@H](/C=C/c2ccc(-c3cccnc3)cn2)[C@@H]2[C@@H](C)OC(=O)[C@]2(O)C[C@@H]1C [listing 1 of 2 here] |  |  | inhibition in vivo at 3 mg/kg [2]: 45%
CC[C@H]1[C@H](/C=C/c2ccc(-c3cccc(C#N)c3)cn2)[C@@H]2[C@@H](C)OC(=O)[C@]2(O)C[C@@H]1C | 0.02 | 1.08 | 
CC[C@H]1[C@H](/C=C/c2ccc(-c3cccc(Cl)c3)cn2)[C@@H]2[C@@H](C)OC(=O)[C@@H]2C[C@@H]1C | 0.028 |  | 
CC[C@H]1[C@H](/C=C/c2ccc(-c3cccc(OC)c3)cn2)[C@@H]2[C@@H](C)OC(=O)[C@]2(O)C[C@@H]1C [listing 2 of 2 here] |  |  | inhibition [9]: inactive
CC[C@H]1[C@H](/C=C/c2ccc(-c3ccccc3)cn2)[C@@H]2[C@@H](C)OC(=O)[C@@H]2C[C@@H]1C | 0.0088 | 0.672 | 
CC[C@H]1[C@H](/C=C/c2ccc(-c3cccc(C#N)c3)cn2)[C@@H]2[C@@H](C)OC(=O)[C@]2(O)C[C@@H]1C.Cl |  |  | inhibition in vivo at 1 mg/kg [10]: 60%; AUC(0-t) at 24 h [11]: 6.28 µg·h/mL
CC[C@H]1[C@H](/C=C/c2ccc(-c3ccccc3C)cn2)[C@@H]2[C@@H](C)OC(=O)[C@]2(O)C[C@@H]1C.Cl |  |  | AUC(0-t) at 24 h [4]: 2.72 µg·h/mL; inhibition in vivo at 3 mg/kg [5]: 55%
CC[C@H]1[C@H](/C=C/c2ccc(N3CCCC3)cn2)[C@@H]2[C@@H](C)OC(=O)[C@]2(O)C[C@@H]1C [listing 1 of 2 here] | 0.064 | 0.486 | 

Compound | IC50 ([1]; read-out: IC50) [µM] | AUC(0-t) at 6 h [3] [µg·h/mL] | other results
CC[C@H]1[C@H](/C=C/c2ccc(-c3cccc(F)c3)cn2)[C@@H]2[C@@H](C)OC(=O)[C@@H]2C[C@@H]1C | 0.015 | 0.23 | Cmax [12]: 0.062 µg/mL; AUC(0-t) at 24 h [4]: 0.451 µg·h/mL; AUC [13]: 1.4 µg·h/mL; inhibition in vivo at 1 mg/kg [10]: 69%; inhibition in vivo at 3 mg/kg [2]: 100%; Drug metabolism [14]: Active; Cmax [15]: 0.098 µg/mL
CC[C@H]1[C@H](/C=C/c2ccc(-c3ccccc3)cn2)[C@@H]2[C@@H](C)OC(=O)[C@]2(O)C[C@@H]1C [listing 2 of 2 here] | 0.0064 | 3.3 | 
CC[C@H]1[C@H](/C=C/c2ccc(-c3cccnc3)cn2)[C@@H]2[C@@H](C)OC(=O)[C@]2(O)C[C@@H]1C [listing 2 of 2 here] | 0.049 | 1.9 | 
CC[C@H]1[C@H](/C=C/c2ccc(-c3cccc(C(F)(F)F)c3)cn2)[C@@H]2[C@@H](C)OC(=O)[C@@H]2C[C@@H]1C | 0.024 |  | 
CC[C@H]1[C@H](/C=C/c2ccc(-c3ccoc3)cn2)[C@@H]2[C@@H](C)OC(=O)[C@]2(O)C[C@@H]1C.Cl |  |  | AUC(0-t) at 24 h [4]: 4.11 µg·h/mL; inhibition in vivo at 3 mg/kg [2]: 35%
CC[C@H]1[C@H](/C=C/c2ccc(-c3ccc(C#N)cc3)cn2)[C@@H]2[C@@H](C)OC(=O)[C@]2(O)C[C@@H]1C |  |  | IC50 [1]: Not Active
CC[C@H]1[C@H](/C=C/c2ccc(-c3cccc(C)c3)cn2)[C@@H]2[C@@H](C)OC(=O)[C@]2(O)C[C@@H]1C | 0.035 | 0.203 | 
CC[C@H]1[C@H](/C=C/c2ccc(-c3ccsc3)cn2)[C@@H]2[C@@H](C)OC(=O)[C@]2(O)C[C@@H]1C | 0.0046 | 0.397 | 
CC[C@H]1[C@H](/C=C/c2ccc(-c3ccccc3C)cn2)[C@@H]2[C@@H](C)OC(=O)[C@]2(O)C[C@@H]1C | 0.033 | 3.16 | 
CC[C@H]1[C@H](/C=C/c2ccc(-c3cccc(OC)c3)cn2)[C@@H]2[C@@H](C)OC(=O)[C@]2(O)C[C@@H]1C.Cl |  |  | AUC(0-t) at 24 h [11]: 1.21 µg·h/mL
CC[C@H]1[C@H](/C=C/c2ccc(-c3ccsc3)cn2)[C@@H]2[C@@H](C)OC(=O)[C@]2(O)C[C@@H]1C.Cl |  |  | AUC(0-t) at 24 h [4]: 4.74 µg·h/mL; inhibition in vivo at 3 mg/kg [2]: 90%
CC[C@H]1[C@H](/C=C/c2ccc(N3CCCC3)cn2)[C@@H]2[C@@H](C)OC(=O)[C@]2(O)C[C@@H]1C [listing 2 of 2 here] |  |  | inhibition in vivo at 3 mg/kg [5]: 100%
CC[C@H]1[C@H](/C=C/c2ccc(-c3cccc(Cl)c3Cl)cn2)[C@@H]2[C@@H](C)OC(=O)[C@@H]2C[C@@H]1C | 0.013 | 1.15 | AUC(0-t) at 24 h [4]: 0.573 µg·h/mL; AUC [13]: 0.813 µg·h/mL; inhibition in vivo at 3 mg/kg [2]: 95%
CC[C@H]1[C@H](/C=C/c2ccc(-c3cc(Cl)ccc3Cl)cn2)[C@@H]2[C@@H](C)OC(=O)[C@@H]2C[C@@H]1C | 0.513 |  | 
CC[C@H]1[C@H](CCc2ccc(-c3cccc(C(F)(F)F)c3)cn2)[C@@H]2[C@@H](C)OC(=O)[C@@H]2C[C@@H]1C | 0.225 |  | 
CC[C@H]1[C@H](/C=C/c2ccc(-c3cccc(C#N)c3)cn2)[C@@H]2[C@@H](C)OC(=O)[C@@H]2C[C@@H]1C | 0.021 |  | 
CC[C@H]1[C@H](/C=C/c2ccc(-c3ccccc3C)cn2)[C@@H]2[C@@H](C)OC(=O)[C@@H]2C[C@@H]1C | 0.02 |  | 
